From PubChem BioAssay
A selection: hits, their analogues and other compounds. The true share with any hit is near 2.8%.
PAFAH2 inh: inhibitors of human PAFAH2. inhibition, % at 3.39 µM. recombinant PAFAH2, FP-rhodamine activity probe, fluorescence polarization. 340,000 compounds, 0.99% hits. Q99487;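 active = inhibition above the mean over all tested compounds plus 3 SD, cut at about 30% in these data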;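 also: inhibitors block probe labeling of enzyme so polarization drops; 0% = enzyme with DMSO and 100% = wells lacking PAFAH2 protein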
pPAFAH inh: inhibitors of human plasma PAF acetylhydrolase (pPAFAH); Q13093; recombinant pPAFAH, FP-rhodamine probe fluorescence polarization; inhibition, % at 3.39 µM; 330,000 compounds, 1.5% hits; AID 463082;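 active = inhibition above the mean inhibition across the screen plus 3 SD, cut at about 25% in these data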;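 also: inhibitors block binding of the rhodamine activity-based probe so polarization drops; 0% = enzyme with DMSO and 100% = wells lacking pPAFAH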
PAFAH1B2 FP inh: PAFAH1B2 (human) inhibition | P68402 | recombinant PAFAH1B2, FP-rhodamine activity probe, fluorescence polarization | inhibition, % at 3.39 µM | 340,000 compounds, 1.2% hits | AID 492953;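 active = inhibition above the mean of all tested compounds plus 3 SD, cut at about 24% in these data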;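 also: 0% = enzyme with DMSO and 100% = wells lacking PAFAH1B2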
Target sequence (P68402 whole entry, looked up): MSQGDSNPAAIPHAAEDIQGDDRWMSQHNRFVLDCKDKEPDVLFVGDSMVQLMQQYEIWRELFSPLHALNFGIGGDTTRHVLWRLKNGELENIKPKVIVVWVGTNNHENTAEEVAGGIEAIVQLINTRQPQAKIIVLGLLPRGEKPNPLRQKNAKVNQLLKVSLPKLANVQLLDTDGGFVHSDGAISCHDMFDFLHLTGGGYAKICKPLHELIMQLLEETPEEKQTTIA
mABHD4 FP: inhibitors of mouse ABHD4. Q8VD66. purified mABHD4, FP-Rh probe fluorescence polarization. inhibition, % at 8.92 µM. 370,000 compounds, 0.54% hits;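 active = inhibition exceeding the mean over every tested compound plus 3 SD, cut at about 30% in these data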;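 also: 0% = plate median of compound wells and 100% = S159A mutant with DMSO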
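Test system: mABHD4 protein | Buffer or medium: HEPES pH 7.0 buffer, 150 mM NaCl, 0.01% Pluronic F-127 | Probe or stimulus: FP-Rh fluorescent activity-based probe, added after compound pre-incubation | Timing: Pre-incubation 45 min, probe exposure 60 min, at 25 °C | Technique: Fluorescence polarization, excitation 525 nm, emission 598 nm, BODIPY TMR filters | Repeats: Single well per compound (singlicate)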
PAFAH1B3 FP inh: inhibitors of human PAFAH1B3; Q15102; 340,000 compounds, 0.28% hits; recombinant PAFAH1B3, FP-rhodamine probe, fluorescence polarization; inhibition, % at 3.39 µM; AID 492972;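 active = inhibition above the screen-wide average of all tested compounds plus 3 SD, cut at about 25% in these data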;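 also: 0% = enzyme with DMSO only and 100% = wells lacking PAFAH1B3 protein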
HTRA1 inh: inhibitors of human serine peptidase HTRA1. Q92743. recombinant HTRA1, FP-rhodamine activity-based probe, fluorescence polarization. inhibition, % at 5.96 µM. 340,000 compounds, 0.5% hits; in the data active = inhibition above about 36%;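 also: 0% = enzyme with DMSO and 100% = wells lacking enzyme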
Target sequence (Q92743 whole entry, looked up): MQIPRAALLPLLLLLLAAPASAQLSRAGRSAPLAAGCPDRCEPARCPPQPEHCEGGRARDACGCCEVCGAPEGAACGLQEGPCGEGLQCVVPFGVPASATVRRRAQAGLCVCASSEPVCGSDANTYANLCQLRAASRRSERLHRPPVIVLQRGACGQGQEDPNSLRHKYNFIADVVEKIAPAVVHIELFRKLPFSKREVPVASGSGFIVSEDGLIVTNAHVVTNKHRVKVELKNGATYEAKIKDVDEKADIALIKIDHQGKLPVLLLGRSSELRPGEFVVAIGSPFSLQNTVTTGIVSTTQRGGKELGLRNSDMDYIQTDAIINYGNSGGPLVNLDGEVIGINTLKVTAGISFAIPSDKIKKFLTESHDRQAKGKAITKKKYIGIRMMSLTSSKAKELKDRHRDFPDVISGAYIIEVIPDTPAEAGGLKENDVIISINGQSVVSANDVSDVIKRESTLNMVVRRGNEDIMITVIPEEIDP
An asterisk follows results filed as active; x = not tested or not shown.

SMILES	PAFAH2 inh	pPAFAH inh	PAFAH1B2 FP inh	mABHD4 FP	PAFAH1B3 FP inh	HTRA1 inh
O=C(CSc1nnc(-c2ccccc2)c(-c2ccccc2)n1)NCc1ccco1	-8.1	1.7	9.1	3.4	0.7	-2.0
COc1ccc(S[C@]2(C(=O)N3CCCC3)CC(=O)N(C(=O)C3CC3)[C@@H]2c2ccc(OC)cc2)cc1	x	x	x	-0.6	x	x
O=C(CSc1ccc(Cl)cc1)NNC(=O)c1cccnc1	5.1	5.8	28.0*	3.2	1.2	3.0
O=C(CSc1nnnn1-c1ccccc1)NCC1(N2CCCCC2)CCCCC1	0.5	0.4	2.2	2.2	-3.2	-4.3
COC(=O)[C@]12C=CCN1[C@H](c1ccc(Cl)cc1)c1c(c3ccccc3n1S(=O)(=O)c1ccc(C)cc1)C2	x	x	x	-41.6	x	x
O=C1C=C(O)c2cccc(O)c2C1=O	19.9	12.8	11.9	40.6*	21.9	21.8
COCCSc1ncccc1-c1nc2ccccc2[nH]1	x	x	x	3.7	x	x
CCn1c(SCC(N)=O)nc2c(c1=O)C1(CCCC1)Cc1ccccc1-2	7.5	5.1	31.0*	-6.3	-2.5	-12.2
O=C(COC(=O)CC1CCCC1)Nc1ccc(OC(F)F)cc1	61.7*	28.2*	1.5	-6.0	2.8	-9.7
O=C1CCCc2c1cc(-c1ccccc1)n2-c1ccccc1	2.9	4.8	24.5*	-5.2	9.5	-11.7
NC(=O)NC(=O)COC(=O)c1cccc(S(=O)(=O)N2CCCCCC2)c1	-0.6	-3.7	26.8*	-3.3	2.1	2.6
CCN1C(=O)[C@@H]2[C@@H](c3ccc(SC4CCCCC4)cc3)N3CCC[C@@]3(C(=O)OC)[C@@H]2C1=O	1.1	28.5*	3.0	-5.0	13.6	-10.1
O=C(NC(Cc1ccccc1)C(=O)O)C1CCN(S(=O)(=O)c2cccc(C(F)(F)F)c2)CC1 (stereo not drawn)	-3.3	27.3*	11.3	0.6	7.8	1.2
S=c1[nH]cnc2sc(-c3ccccc3)cc12	1.4	2.1	45.9*	-8.3	-5.7	-3.2
O=C1CSC(c2ccccc2O)N1Cc1ccccc1 (stereo not drawn)	-5.1	5.9	24.8*	-8.8	7.4	-6.6
Cc1ccc(NS(=O)(=O)c2c(C(=O)N3CCOCC3)c(C)n(C)c2C)cc1C	8.9	3.5	3.8	-4.6	2.5	-1.0
CCOC(=O)[C@@]12CN(C(=O)OC(C)(C)C)CC=C1N(Cc1ccc(OC)cc1)C(=O)[C@H]2CC(=O)N1CCC(c2ccccc2)CC1	x	x	x	7.4	x	x
N#Cc1ccccc1N1CCN(C(=O)C2CCN(c3ncnc4c3sc3cccc(F)c34)CC2)CC1	x	x	x	-11.4	x	x
O=C(/C=C/c1ccco1)N(c1ccccn1)c1ccccn1	22.9	33.0*	7.1	14.7	9.8	6.6
Cc1ccc(NC(=O)c2cc(-c3ccco3)nc3ccccc23)cc1S(=O)(=O)N1CCOCC1	-7.5	26.8*	-6.3	3.9	-0.3	-0.9
S=c1[nH]nc(Cc2ccc(Br)cc2)n1/N=C/c1ccc(Cl)cc1	-1.6	7.2	34.3*	-1.1	12.9	-16.3
COc1ccc(C(=O)NCc2ccccc2CN2CCCC2)cc1S(=O)(=O)Nc1ccc(C)cc1	2.5	25.1*	7.6	-3.3	2.3	-11.3
O=C1NNC(c2ccccc2)=N/C1=C\c1ccco1	14.1	26.4*	3.5	29.5	1.6	22.4
COc1cccc2c1-c1c(O)cccc1C2=O	6.1	4.1	6.1	-0.8	14.9	-0.9
CC(C)C[C@@H]1COc2cc(N3CCSCC3)ccc2S(=O)(=O)N1C	x	x	x	2.6	x	x
SMILES	PAFAH2 inh	pPAFAH inh	PAFAH1B2 FP inh	mABHD4 FP	PAFAH1B3 FP inh	HTRA1 inh
Cc1cc(NC(=S)N(Cc2ccc(Br)cc2)Cc2ccc(C(=O)O)cc2)ccc1Cl	2.4	4.5	31.7*	-28.7	5.2	19.0
Cn1nc(C(=O)NCCc2ccc(Cl)cc2)c2c1-c1ccccc1S(=O)(=O)C2	1.2	6.3	35.4*	-1.3	0.2	-4.4
O=C(COC(=O)c1ccccc1O)Nc1cc(S(=O)(=O)N2CCCCCC2)ccc1Cl	2.1	6.0	2.3	-2.9	3.0	0.6
CCC(C)Nc1nc(N)c([N+](=O)[O-])c(Nc2cc(OC)ccc2OC)n1 (stereo not drawn)	13.2	29.1*	5.9	11.2	9.2	-26.5
COC(=O)c1ccc(-n2cncn2)c([N+](=O)[O-])c1	1.7	5.2	2.8	8.7	1.6	4.8
Cc1ccc(C(=O)NCC(=O)OCC(=O)NC(C)c2ccccc2)s1 (stereo not drawn)	6.8	-6.3	-0.2	-4.0	4.0	5.5
Cc1nc2ccc(F)cc2cc1C(=O)NCc1ccco1	10.2	1.2	10.0	2.1	-1.7	1.8
O=C(O)c1cc(-n2nnnc2SCc2ccc([N+](=O)[O-])cc2)ccc1Cl	3.9	6.9	26.2*	-0.8	4.5	16.1
CCOc1ccc(NS(=O)(=O)c2ccc3c(c2)oc(=O)n3C)cc1	-0.5	27.9*	4.2	3.0	3.2	-0.9
O=C(NCc1ccc(Cl)cc1)C(=O)NCC1OCCN1S(=O)(=O)c1cc(F)ccc1F (stereo not drawn)	3.4	11.3	30.0*	4.1	-0.4	-5.9
Nn1c(SCc2cccc3ccccc23)nnc1-c1n[nH]c2c1CCC2	x	x	x	-3.8	x	x
O=C(O)C(Cc1ccccc1-c1ccccc1)C(=O)O	-3.9	7.3	27.1*	-0.5	-3.9	2.5
Cc1noc(NS(=O)(=O)c2ccc(NC(=O)CCC3CCCCC3)cc2)c1C	12.8	32.0*	27.7*	-7.2	12.3	-7.9
CCOc1cc(C2Nc3cccc4cccc(c34)N2)ccc1O	41.0*	5.7	26.8*	x	39.8*	37.2*
NS(=O)(=O)c1cccc(NC(=O)COC(=O)CCC2CCCC2)c1	24.1	19.8	7.6	-8.7	6.1	-2.5
CCN(Cc1ccccc1)C(=O)CCCN1C(=O)COc2ccc(C)cc21	x	x	x	3.4	x	x
CCOC(=O)c1c(N)sc2c1CCC1C(=O)N(C3CCCCC3)C(=O)C21 (stereo not drawn)	11.5	34.1*	4.3	19.0	2.4	-2.8
O=C(CNS(=O)(=O)c1ccccc1)NCC(=O)OCc1ccc(Br)cc1	18.3	8.2	44.9*	3.6	2.9	3.7
CC(CCN1CCC(C(O)(c2ccccc2)c2ccccc2)CC1)Oc1ccc(C#N)cc1F (stereo not drawn)	x	x	x	-2.0	x	x
O=C(COC(=O)c1cccnc1Cl)Nc1cccc(S(=O)(=O)N2CCCCC2)c1	27.3	0.6	8.1	-5.6	-4.3	31.6
CCCCCn1nnnc1C1(C)CCCC(=O)N1Cc1ccco1 (stereo not drawn)	x	x	x	4.5	x	x
Cc1ccc(-c2nc(CSCC(=O)N3CCN(c4ccccn4)CC3)c(C)o2)cc1	2.9	-0.3	24.6*	3.4	2.8	-6.0
